# Assay outcomes deposited in PubChem by several laboratories.
# An excerpt weighted towards active compounds, which were near 3.4% of everything screened.
# ROCK2 inh: inhibitors of human Rho kinase 2. purified ROCK2, Kinase-Glo ATP depletion luminescence. AID 604. 60,000 tested, 0.35% active. O75116. inhibition, % at 6 µM;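 active = inhibition above the screen-wide mean inhibition plus 3 SD, cut at about 18% in these data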;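 also: plate controls were DMSO wells for no effect and Y-27632 control wells after no-enzyme background subtraction for full effect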
# SF-1 act: activates the human nuclear receptor SF-1. Q13285. CHO-K1 Gal4-SF-1 LBD luciferase reporter; % increase over DMSO SF-1-specific signal. activation, % at 10 µM. 65,000 tested, 1.9% active. AID 522;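 active = activation above the mean activation of all tested compounds plus 3 SD, cut at about 50% in these data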
#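 Assay system – CHO-K1 cells with Gal4–hSF-1 LBD chimera plus Gal4-driven luciferase · Quantity – 4,000 cells per well · Times – compound added 1 h post-seeding, 20 h exposure at 37 °C, 5% CO2 · Measured by – luciferase light emission · Benchmarks – DMSO and mock-transfected background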
# JNK3 inh: JNK3 (human) kinase inhibition | inhibition, % at 8 µM | 60,000 tested, 0.61% active | purified JNK3 kinase activity, HTS | P53779; in the data active = inhibition above about 17%;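 also: 0% = DMSO and 100% = reference inhibitor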
# RORA act: RORA (human) activation; 65,000 tested, 1.5% active; AID 560; CHO-K1 Gal4-RORA LBD luciferase reporter, luminescence; percent increase over mock-subtracted basal signal; P35398; activation, % at 10 µM;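 active = activation above the mean of all tested compounds plus 3 SD, cut at about 49% in these data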;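 also: 0% = DMSO-treated RORA cells and 100% = added signal equal to DMSO minus mock-transfected cells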
# WNV protease inh: blocks West Nile virus NS2B-NS3 protease activity | P06935 | WNV NS2B-NS3 protease, fluorogenic substrate Ex360/Em465; hits give low values | z-score (no concentration beside the values) | 65,000 tested, 0.18% active | AID 577; in the data active = z-score below about -3
# Target sequence (P06935 1371-1501 limits assumed): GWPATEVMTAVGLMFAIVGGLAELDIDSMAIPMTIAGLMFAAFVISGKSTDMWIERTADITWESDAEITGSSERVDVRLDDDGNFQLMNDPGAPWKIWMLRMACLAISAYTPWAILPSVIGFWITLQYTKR
# Target sequence (P06935 1502-1679 limits assumed): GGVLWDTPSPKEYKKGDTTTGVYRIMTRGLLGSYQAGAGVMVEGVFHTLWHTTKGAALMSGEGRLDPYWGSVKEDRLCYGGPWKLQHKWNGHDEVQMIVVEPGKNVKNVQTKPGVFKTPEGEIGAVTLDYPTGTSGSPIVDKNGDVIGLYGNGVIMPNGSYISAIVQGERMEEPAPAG
# PKA inh: inhibitors of human protein kinase A. P17612. PKA Kemptide phosphorylation, Kinase-Glo ATP luminescence. inhibition, % at 6 µM. 65,000 tested, 0.1% active;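 active = inhibition above the screen-wide mean inhibition plus 3 SD, cut at about 21% in these data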
# * marks the source's active call; other numbers are inactive results; / = not tested or not shown.
SMILES,ROCK2 inh,SF-1 act,JNK3 inh,RORA act,WNV protease inh,PKA inh
c1ccc(Cc2nnc3sc(-c4ccc5c(c4)OCO5)nn23)cc1,-1,20,-2,-2,0.62,-2
COc1ccc(C(=O)/C=C/Nc2cccc(C)n2)cc1OC,5,88*,7,13,-0.73,3
Cc1nc2c(cc(Oc3ccc(S(=O)(=O)N4CCOCC4)cn3)c3ccsc32)s1,6,53*,-1,35,-0.01,6
CC(=NCc1ccco1)c1c(C)[nH]n(-c2nc3ccccc3s2)c1=O,-20,12,20*,-25,0.84,0
COc1ccccc1NC(=O)Nc1nnc(C(C)C)s1,1,53*,16,44,-0.21,2
O=C(c1ccc(O)cc1)c1ccc(Cl)cc1,/,/,/,/,-0.27,/
CCOC(=O)c1sc(NCCNc2nc(C)c(C(=O)OCC)s2)nc1C,2,-6,-4,21,1.6,5
c1ccc(CCCNc2ncnc3nc[nH]c23)cc1,8,-1,-1,-11,-0.05,22*
Cn1ncc2c(NCc3ccccc3)ncnc21,0,3,18*,8,-0.52,1
COc1ccccc1CN1CCN(C(CC(C)C)c2nnnn2Cc2cccs2)CC1 (stereo not given),2,-1,-1,4,-1,2
O=C(O)c1ccc2oc(SCC(=O)N3CCCCC3)nc2c1,5,54*,4,29,-0.08,6
O=C(Nc1ccc2c(c1)oc1ccccc12)c1ccc(Br)o1,-2,38,-3,68*,1.1,-3
O=C(c1cc2nc3c(c(C(F)(F)F)n2n1)CCc1ccccc1-3)N1CCN2CCCC2C1 (stereo not given),4,-10,-4,-5,-0.35,6
CCOc1ccc(C2C(C(=O)c3ccco3)=C(O)C(=O)N2CCCn2ccnc2)cc1 (stereo not given),4,11,-1,6,-0.29,12
Cc1ccc(C)c2[nH]c(=O)c(CN(CCN3CCCC3)C(=O)Nc3cccc(Cl)c3)cc12,4,-4,4,19,-0.67,9
Brc1ccc(-c2nc(-c3ccccn3)no2)o1,-17,-42,3,-49,1.1,-14
CCOC(=O)c1c(C)c(C(=O)NCCOC)c(C)n1CC,-8,-6,0,-5,0.42,-8
COc1ccc(NC(=O)C2CCN(S(=O)(=O)c3cccnc3)CC2)cc1Cl,1,0,3,0,-0.42,-6
CCOc1cc(N2CCOCC2)c(OCC)cc1NS(=O)(=O)c1ccc(Cl)s1,1,19,-4,79*,0.33,3
CCC1SC2=NC(C)=C(C(=O)OC)C(c3cccs3)N2C1=O (stereo not given),-1,20,-8,7,-0.18,-10
CSc1nc2ccc3nc(NC(=O)c4cccs4)sc3c2s1,8,64*,-2,39,0.44,14
CC(=O)Oc1ccc(NC(=O)CSc2ccccc2)cc1,3,-14,3,-18,0.17,4
c1coc(-c2nc3c4c5c(sc4ncn3n2)CCCC5)c1,6,14,1,1,0.14,4
c1csc(-c2csc(-c3cccs3)n2)c1,-1,63*,-3,30,-1.7,2
COc1ccc(C(=O)n2nc(-c3ccccc3)nc2N)cc1OC,12,-19,49*,-14,-1.4,6
SMILES,ROCK2 inh,SF-1 act,JNK3 inh,RORA act,WNV protease inh,PKA inh
CC1=C(C(=O)OC2CCCC2)C(c2ccc(C)o2)C2=C(CC(c3cccs3)CC2=O)N1 (stereo not given),2,26,-5,4,0.45,-1
CCOc1ccc2nc(NC(=O)COC)sc2c1,/,15,/,7,-1.6,8
O=C(Nc1ccccc1)N1CC=C(c2ccc(F)cc2)CC1,-1,38,-3,66*,-0.02,4
c1ccc(Cc2nnc3sc(-c4ccc5c(c4)OCCO5)nn23)cc1,2,55*,-7,38,-0.1,9
COc1ccc2noc3c2c1C(=O)c1ccccc1-3,6,7,15,-8,-0.84,14
Cc1ccccc1-c1nc(-c2cccnc2)no1,6,67*,6,43,-0.35,6
Cc1ccc(-n2c(CSc3nc(C)cc(C)n3)nnc2SCC(=O)NCc2ccco2)cc1,-4,-15,-5,-1,0.02,3
O=C(Nc1ccc2c(c1)OCCO2)c1cncc(Br)c1,7,31,2,29,-0.15,8
CCOC(=O)CSc1nnc([C@@H](NC(=O)OC(C)(C)C)C(C)C)o1,1,-20,-10,-12,0.68,4
Cc1ccc(NC(=O)CCn2cccc2)cc1Cl,0,2,0,16,-1,-1
O=C(CCCOc1ccccc1)Nc1ccncc1,33*,2,-6,-4,0.28,30*
Cc1cc(/C=C(/C#N)c2cccc(F)c2)c(C)n1-c1cccnc1,2,9,-1,14,-0.99,-2
Cc1ncsc1C(=O)Nc1nc2c(s1)CCCC2,-17,66*,-1,57*,-0.52,-4
CCOC(=O)c1ccc2nc(NC(=O)C(C)C)sc2c1,1,43,7,68*,-0.45,-7
CC1(C)Cc2ccccc2C2CC(O)C(=O)N21 (stereo not given),4,-5,2,12,0.74,-2
Cc1ccc(Nc2nc(=O)c3cccnc3s2)cc1,-5,53*,0,50*,2.1,-2
CCOc1ccc(NC(=O)CN2C(=O)C3CCCN3C2=O)cc1 (stereo not given),-8,10,17*,20,0.72,1
Cc1ccnc(Nc2nc(-c3c(C)nc4sccn34)cs2)c1,4,31,34*,-8,-0.4,6
CCCc1cc(C(N)=O)c(NC(=O)c2ccco2)s1,10,60*,7,59*,-0.84,0
COc1ccc(S(=O)(=O)NCc2ccc(C(=O)O)cc2)cc1,/,3,/,0,-0.68,-9
Cc1nc2cc(CO)ccc2n1C,3,11,1,2,0.44,13
CCOc1ccc(/C=C\C(C)=N\O)cc1,1,6,-1,72*,1.7,5
Cc1cccc(NC(=O)c2cc3ccccc3c(=O)o2)n1,7,65*,8,57*,0.69,9
CN1CCN(C(=O)C2CC(c3c(F)cccc3Cl)=NO2)CC1 (stereo not given),7,21,-5,0,0.64,7
CC(=O)N1CCc2cc(S(=O)(=O)NC(CC(C)C)C(=O)Nc3ccc4c(c3)OCCO4)ccc21 (stereo not given),3,3,-6,5,0.23,8
CCOC(=O)CNC(=O)c1sc(NC(=O)c2ccccc2F)nc1C,-5,53*,5,29,0.5,5
